One data set deals with T1, Prostaglandin E synthase (Homo sapiens, UniProt O14684).
T1 sequence (O14684 whole entry): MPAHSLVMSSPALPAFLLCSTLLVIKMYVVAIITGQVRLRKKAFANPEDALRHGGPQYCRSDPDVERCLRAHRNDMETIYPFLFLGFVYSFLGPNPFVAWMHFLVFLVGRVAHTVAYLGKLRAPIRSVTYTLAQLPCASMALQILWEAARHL
Description: Inhibition of mPGES1-mediated PGE2 production in microsomes of IL-1beta stimulated human A549 cells preincubated for 15 mins by RP-HPLC analysis. The format is cell-based. Particulars: read-out: IC50. The gist of the method:
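mPGES-1 source: microsomes of A549 cells treated 48 h with IL-1β 2 ng/mL, at 25−50 μg protein/mL in 0.1 M potassium phosphate pH 7.4 with 2.5 mM glutathione. Compound preincubation 15 min at 4 °C; PGH2 (20 μM final) for 1 min; FeCl2/citric acid stop with 11β-PGE2 internal standard. PGE2 by RP-HPLC.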

Data set [1] addresses T2, Polyunsaturated fatty acid 5-lipoxygenase (Homo sapiens, UniProt P09917).
T2 sequence (P09917 whole entry): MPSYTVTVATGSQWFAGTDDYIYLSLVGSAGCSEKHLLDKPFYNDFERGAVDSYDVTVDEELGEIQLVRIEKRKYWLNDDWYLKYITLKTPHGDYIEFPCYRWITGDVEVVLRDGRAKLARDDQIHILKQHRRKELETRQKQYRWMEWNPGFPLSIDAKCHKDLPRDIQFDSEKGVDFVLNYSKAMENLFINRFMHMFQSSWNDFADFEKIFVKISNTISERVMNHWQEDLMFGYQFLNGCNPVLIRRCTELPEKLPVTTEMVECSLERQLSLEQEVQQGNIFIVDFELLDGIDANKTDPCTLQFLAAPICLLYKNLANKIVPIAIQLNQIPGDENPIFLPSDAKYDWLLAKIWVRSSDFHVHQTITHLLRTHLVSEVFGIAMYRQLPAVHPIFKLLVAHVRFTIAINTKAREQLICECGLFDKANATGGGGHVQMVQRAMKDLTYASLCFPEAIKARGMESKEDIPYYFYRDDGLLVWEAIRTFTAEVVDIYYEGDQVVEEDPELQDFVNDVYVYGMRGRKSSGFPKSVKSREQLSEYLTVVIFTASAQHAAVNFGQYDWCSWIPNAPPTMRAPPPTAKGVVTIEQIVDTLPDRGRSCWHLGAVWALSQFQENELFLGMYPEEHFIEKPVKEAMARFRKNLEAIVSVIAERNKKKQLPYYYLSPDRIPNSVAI
Description: Inhibition of human recombinant 5-LO expressed in Escherichia coli Bl21 (DE3) using arachidonic acid as substrate preincubated for 10 mins measured after 10 mins by RP-HPLC analysis. The gist of the method:
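5-LO expressed from pT3-5LO in E. coli BL21(DE3), semi-purified on ATP-agarose, diluted in PBS with 1 mM EDTA and 1 mM ATP. Preincubated with compound 10 min at 4 °C, then 30 s at 37 °C. Started with 2 mM CaCl2 plus 20 μM arachidonic acid; 10 min at 37 °C; ice-cold methanol stop. Three to four experiments.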

The target in data set [2] is T2, Polyunsaturated fatty acid 5-lipoxygenase. Kind of data set: Inhibition of 5-LO in human neutrophils using arachidonic acid as substrate preincubated for 15 mins measured after 10 mins by HPLC analysis. The gist of the method:
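Fresh human neutrophils, 1 × 10⁷/mL in PBS pH 7.4 with 1 mM CaCl2 and 1 mg/mL glucose, preincubated 15 min at 37 °C. LTB4, its all-trans isomers and 5-H(P)ETE by HPLC.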

The subject of data set [3] is Radical scavenging activity. Description: Antioxidant activity assessed as DPPH free radical scavenging activity at 10 uM after 30 mins […] by spectrophotometric analysis. The data set is classed as functional.
Data set [4] can be described thus: Aqueous stability of the compound in at 2 uM in 10 mM aqueous ammonium bicarbonate at pH 7.9 assessed as formation of trans-6-(4'-hydroxy-3'-methoxyphenyl)-2,4-dioxo-5-hexenal measured as residual amount of compound by reversed phase liquid chromatography-coupled mass spectrometry. The format is physicochemical. The following applies: buffer, pH 7.9, 2 µM. An outline of the steps:
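Compounds at 2 μM in 10 mM aqueous ammonium bicarbonate pH 7.9, incubated 30 min at 37 °C. Analysed by UPLC-MS on a C18 column, gradient acetonitrile/water with 0.07% formic acid, at 0.7 mL/min. Residual amount given as % of control; three to four independent experiments.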

The target of data set [5] is Prostaglandin G/H synthase 1 (Homo sapiens, UniProt P23219). Description: Inhibition of COX1-mediated PGE2 production in human platelets assessed as formation of 12-HHT using arachidonic acid as substrate preincubated for 5 mins measured after 5 mins by RP-HPLC analysis. The gist of the method: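 Washed human platelets, 10⁸/mL in PBS pH 7.4 with 1 mM CaCl2: 5 min compound preincubation at room temperature, then 1 min at 37 °C. Arachidonic acid 5 μM added; 5 min at 37 °C. 12-HHT extracted and measured by RP-HPLC.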

In data set [6] the target is T3, Prostaglandin G/H synthase 1 (Ovis aries) (UniProt P05979).
T3 sequence (whole entry): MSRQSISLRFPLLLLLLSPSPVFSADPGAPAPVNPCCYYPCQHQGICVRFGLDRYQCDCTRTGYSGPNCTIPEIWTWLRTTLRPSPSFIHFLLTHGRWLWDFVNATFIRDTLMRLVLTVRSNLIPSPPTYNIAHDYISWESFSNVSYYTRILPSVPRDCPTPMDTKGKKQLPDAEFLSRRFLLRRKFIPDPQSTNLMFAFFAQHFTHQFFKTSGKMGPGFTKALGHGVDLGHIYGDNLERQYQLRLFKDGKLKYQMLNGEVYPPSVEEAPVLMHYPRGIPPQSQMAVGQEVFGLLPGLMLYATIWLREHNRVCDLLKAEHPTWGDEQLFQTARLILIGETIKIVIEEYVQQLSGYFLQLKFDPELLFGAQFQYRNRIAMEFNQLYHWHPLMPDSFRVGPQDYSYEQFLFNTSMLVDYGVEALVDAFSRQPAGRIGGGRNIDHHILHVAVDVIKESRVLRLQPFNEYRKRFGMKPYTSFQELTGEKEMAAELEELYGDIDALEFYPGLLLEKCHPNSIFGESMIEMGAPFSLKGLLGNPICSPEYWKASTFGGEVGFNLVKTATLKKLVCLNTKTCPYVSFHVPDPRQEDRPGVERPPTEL
Kind of data set: Inhibition of purified ovine COX-1 assessed as residual activity by measuring formation of 12-HHT from arachidonic acid preincubated at 10 uM for 5 mins before substrate addition measured after 5 mins by HPLC analysis relative to control. An outline of the steps:
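Purified ovine COX-1 (50 units) in 100 mM Tris pH 8 with 5 mM glutathione, 5 μM hemoglobin and 100 μM EDTA. Preincubated 5 min at 4 °C then 1 min at 37 °C. 5 μM arachidonic acid added; 12-HHT extracted after 5 min and measured by HPLC. Residual activity at 10 μM, three independent experiments.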

Data set [7] concerns the target T4, Polyunsaturated fatty acid lipoxygenase ALOX12 (Homo sapiens) (UniProt P18054).
T4 sequence (whole entry): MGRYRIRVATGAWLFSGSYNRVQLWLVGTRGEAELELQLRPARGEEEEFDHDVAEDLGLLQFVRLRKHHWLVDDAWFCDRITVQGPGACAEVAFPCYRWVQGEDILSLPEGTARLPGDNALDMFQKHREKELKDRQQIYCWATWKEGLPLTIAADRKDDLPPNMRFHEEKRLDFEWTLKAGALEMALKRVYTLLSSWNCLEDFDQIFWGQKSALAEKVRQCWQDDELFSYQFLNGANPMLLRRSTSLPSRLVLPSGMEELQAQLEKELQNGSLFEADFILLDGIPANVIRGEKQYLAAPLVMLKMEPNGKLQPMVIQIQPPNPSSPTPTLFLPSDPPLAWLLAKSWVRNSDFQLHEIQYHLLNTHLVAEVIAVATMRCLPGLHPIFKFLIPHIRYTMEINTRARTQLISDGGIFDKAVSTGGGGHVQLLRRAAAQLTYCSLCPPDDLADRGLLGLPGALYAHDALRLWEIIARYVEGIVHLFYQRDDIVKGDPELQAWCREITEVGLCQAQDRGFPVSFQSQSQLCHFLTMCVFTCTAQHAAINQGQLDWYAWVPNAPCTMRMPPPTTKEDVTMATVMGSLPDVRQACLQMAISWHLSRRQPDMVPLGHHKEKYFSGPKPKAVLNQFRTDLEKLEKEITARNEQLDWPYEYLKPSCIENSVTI
Kind of data set: Inhibition of 12-LO in human neutrophils assessed as residual activity relative to control. Particulars: values are per cent of control.

The next data set concerns LNCaP. Description: Cytotoxicity against human LNCAP cells assessed as cell viability after 24 hrs by MTT assay. The format is cell-based. The gist of the method:
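LNCaP seeded at 10⁴ cells/well and exposed 24 h. MTT added, then 4 h at 37 °C, 5% CO2, dark. Medium removed and formazan dissolved in DMSO; absorbance at 570 nm.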
On the technique in general: Tetrazolium dyes change colour on reduction, which living cells bring about.

The next data set relates to PBMC. Kind of data set: Cytotoxicity against human PBMCs assessed as cell viability after 24 hrs by MTT assay. The format is cell-based. The gist of the method:
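Human PBMC (2 × 10⁵/well), 24 h exposure. MTT then 4 h at 37 °C in darkness. Formazan solubilized with 10% SDS in 20 mM HCl; absorbance 550 nm. Viability relative to untreated cells; IC50 derived.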

Structures are written as SMILES. Active and inactive are the calls of the source. The calls are words filed in the database; no cut-off is given here.

Prostaglandin G/H synthase 1, sequence (P23219 whole entry): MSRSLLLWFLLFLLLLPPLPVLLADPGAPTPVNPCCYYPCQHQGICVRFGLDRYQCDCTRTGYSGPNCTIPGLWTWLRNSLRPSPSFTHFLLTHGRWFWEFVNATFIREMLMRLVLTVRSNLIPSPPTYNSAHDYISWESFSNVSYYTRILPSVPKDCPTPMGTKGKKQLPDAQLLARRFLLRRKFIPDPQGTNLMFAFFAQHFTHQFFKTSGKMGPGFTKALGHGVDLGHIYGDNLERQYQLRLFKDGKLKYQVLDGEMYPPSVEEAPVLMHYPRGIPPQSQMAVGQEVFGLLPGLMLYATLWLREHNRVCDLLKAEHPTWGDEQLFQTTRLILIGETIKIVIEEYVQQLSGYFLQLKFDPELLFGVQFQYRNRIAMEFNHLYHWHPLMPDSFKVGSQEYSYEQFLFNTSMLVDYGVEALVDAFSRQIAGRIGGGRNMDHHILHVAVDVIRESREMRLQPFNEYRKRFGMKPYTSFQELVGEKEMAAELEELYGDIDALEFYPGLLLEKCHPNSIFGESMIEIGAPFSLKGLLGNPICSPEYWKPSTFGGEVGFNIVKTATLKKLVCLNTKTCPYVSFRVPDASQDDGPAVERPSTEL

What is called IC50 is the point on the concentration scale where inhibition reaches its midpoint. In general, residual activity refers to the share of the control activity or signal that is left under treatment. For the compound `COc1cc(/C=C/C(=O)CC(=O)/C=C/c2cc(F)c(O)c(OC)c2)cc(F)c1O`, the half-inhibitory concentration (IC50) on Prostaglandin E synthase is 8.7 µM; in data set [1] it was 0.4 µM; in data set [2] it was 10 µM; in data set [5] it was 7.5 µM; with LNCaP, over 50 µM; with PBMC, over 50 µM. Besides, the Activity in data set [3] turned out to be 61.4%. Further, the Stability entry in data set [4] is listed as “Unstable”. For the same compound, the inhibition result in data set [6] is “inactive”. Moreover, the residual activity in data set [7] came out at 69.7%.
